In general, Ki refers to the dissociation constant of the complex between target and ligand, obtained from inhibition or displacement. The low end stands for higher affinity, the high end for lower affinity. As usually defined, the pKi is the negative decadic logarithm of the Ki, by convention in mol/L. The low end stands for a high Ki, the high end for a low Ki. By Papp is commonly meant a coefficient for how fast a substance crosses the barrier.

A short description of data set [1]: Displacement of [3H]clonidine from imidazoline I1 receptor low affinity site in human hypothalamic membranes measured after 30 mins by liquid scintillation counting spectrometry. It counts as cell membranes, Hypothalamus, Membrane. (In general: Displacement assays read how much labelled ligand stays bound in the presence of the test substance.)
Data set [2] is described as follows: Displacement of [3H]clonidine from imidazoline I1 receptor high affinity site in human hypothalamic membranes measured after 30 mins by liquid scintillation counting spectrometry. Type of data set: cell membranes, Hypothalamus, Membrane.
The nature of data set [3]: Displacement of [3H]2-BFI from imidazoline I2 receptor low affinity site in post-mortem human brain frontal cortex membrane two site model measured after 45 mins by liquid scintillation counting spectrometry.
Data set [4] has as its system Z-138. Description: Cytotoxicity against human Z138 cells at 100 uM by real time IncuCyte proliferation assay. It counts as cell-based. The note with it: z-138, 100 µM. Put shortly: (§1)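 Adherent lines (LN-229, Capan-1, HCT-116, NCI-H460) seeded at 500–1500 cells/well and treated after overnight attachment. Suspension lines (HL-60, K-562, Z-138, DND-41) seeded at 2500–5500 cells/well directly with compound. Highest concentration 100 μM; proliferation tracked by real-time IncuCyte imaging over 72 h at 37 °C.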

For data set [5], the system named is K562. Description: Cytotoxicity against human K562 cells at 100 uM by real time IncuCyte proliferation assay. To be noted: k562, 100 µM. Type of data set: cell-based. Put shortly: as §1
For data set [6], the system named is HL-60. Nature of the data set: Cytotoxicity against human HL-60 cells at 100 uM by real time IncuCyte proliferation assay. The note with it: hl-60, 100 µM. It counts as cell-based. Summed up:
as §1

The species entered for data set [7] is Homo sapiens. Description: Selectivity index, ratio of pKi for displacement of [3H]2-BFI from imidazoline I2 receptor in post-mortem human brain frontal cortex membrane to pKi for displacement of [3H]-RX821002 from adrenergic alpha 2 receptor in post-mortem human brain frontal cortex membrane. Type of data set: cell membranes.
The nature of data set [8]: Displacement of [3H]2-BFI from imidazoline I2 receptor high affinity site in post-mortem human brain frontal cortex membrane two site model measured after 45 mins by liquid scintillation counting spectrometry.
In data set [9] the test system is LN-229. Nature of the data set: Cytotoxicity against human LN-229 cells at 100 uM by real time IncuCyte proliferation assay. Type of data set: cell-based. To be noted: ln-229, 100 µM. Summed up:
as §1

In data set [10] the test system is CAPAN-1. Nature of the data set: Cytotoxicity against human CAPAN-1 cells at 100 uM by real time IncuCyte proliferation assay. It counts as cell-based. The note with it: capan-1, 100 µM. Put shortly:
as §1

The subject of data set [11] is NCI-H460. Nature of the data set: Cytotoxicity against human NCI-H460 cells at 100 uM by real time IncuCyte proliferation assay. It counts as cell-based. To be noted: nci-h460, 100 µM. Summed up:
as §1

Data set [12] can be described thus: Displacement of [3H]2-BFI from imidazoline I2 receptor in post-mortem human brain frontal cortex membrane one site model measured after 45 mins by liquid scintillation counting spectrometry.
The species named for data set [13] is Homo sapiens. Description: Displacement of [3H]2-BFI from imidazoline I2 receptor in post-mortem human brain frontal cortex membrane assessed as occupancy at high affinity site measured after 45 mins by liquid scintillation counting spectrometry.
Data set [14] relates to HCT-116. Description: Cytotoxicity against human HCT-116 cells at 100 uM by real time IncuCyte proliferation assay. It counts as cell-based. To be noted: hct-116, 100 µM. Put shortly:
as §1

The nature of data set [15]: Permeability of compound by PAMPA-BBB assay. It counts as ADME.
Data set [16] can be described thus: Cytotoxicity against human DND41 cells at 100 uM by real time IncuCyte proliferation assay. Type of data set: cell-based. To be noted: dnd41, 100 µM. Put shortly:
as §1

In data set [17] the target is T1, Adrenergic receptor alpha-2 (Homo sapiens, UniProt P08913+P18825+P18089).
T1 sequence (P08913 whole entry): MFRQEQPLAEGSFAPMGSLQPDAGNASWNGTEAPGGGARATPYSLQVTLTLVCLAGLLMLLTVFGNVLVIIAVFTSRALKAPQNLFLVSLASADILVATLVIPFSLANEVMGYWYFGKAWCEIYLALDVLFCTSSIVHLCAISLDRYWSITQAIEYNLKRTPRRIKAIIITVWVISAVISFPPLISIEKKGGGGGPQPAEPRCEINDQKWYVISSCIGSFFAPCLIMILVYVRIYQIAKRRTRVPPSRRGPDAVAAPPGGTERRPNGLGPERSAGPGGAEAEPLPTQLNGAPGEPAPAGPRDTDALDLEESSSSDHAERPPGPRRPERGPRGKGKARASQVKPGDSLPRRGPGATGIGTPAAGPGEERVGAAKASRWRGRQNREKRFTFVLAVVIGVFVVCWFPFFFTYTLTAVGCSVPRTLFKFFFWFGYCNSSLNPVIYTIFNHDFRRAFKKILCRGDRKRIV
T1 sequence (P18825 whole entry): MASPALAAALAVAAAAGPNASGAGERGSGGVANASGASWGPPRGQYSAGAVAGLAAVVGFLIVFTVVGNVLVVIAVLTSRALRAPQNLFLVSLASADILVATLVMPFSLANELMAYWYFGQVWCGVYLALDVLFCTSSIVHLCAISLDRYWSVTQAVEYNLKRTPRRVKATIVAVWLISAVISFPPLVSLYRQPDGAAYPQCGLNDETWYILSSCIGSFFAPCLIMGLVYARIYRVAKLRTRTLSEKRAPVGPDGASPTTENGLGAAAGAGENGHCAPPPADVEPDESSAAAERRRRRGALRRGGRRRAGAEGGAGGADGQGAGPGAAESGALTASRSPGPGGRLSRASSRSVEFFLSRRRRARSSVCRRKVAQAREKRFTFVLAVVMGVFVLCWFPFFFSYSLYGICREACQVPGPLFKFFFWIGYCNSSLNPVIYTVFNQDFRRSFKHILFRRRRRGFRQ
T1 sequence (P18089 whole entry): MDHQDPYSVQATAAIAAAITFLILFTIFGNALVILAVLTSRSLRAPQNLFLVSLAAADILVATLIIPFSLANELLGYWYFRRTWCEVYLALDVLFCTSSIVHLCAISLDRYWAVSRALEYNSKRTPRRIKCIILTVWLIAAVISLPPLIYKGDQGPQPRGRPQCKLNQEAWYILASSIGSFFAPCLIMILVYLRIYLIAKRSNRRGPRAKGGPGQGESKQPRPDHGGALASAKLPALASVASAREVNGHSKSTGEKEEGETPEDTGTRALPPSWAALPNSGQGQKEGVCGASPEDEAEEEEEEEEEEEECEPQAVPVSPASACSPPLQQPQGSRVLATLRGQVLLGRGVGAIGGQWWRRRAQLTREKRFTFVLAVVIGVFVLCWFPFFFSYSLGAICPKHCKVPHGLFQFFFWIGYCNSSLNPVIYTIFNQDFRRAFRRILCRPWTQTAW
Nature of the data set: Displacement of [3H]-RX821002 from adrenergic alpha 2 receptor in post-mortem human brain frontal cortex membrane measured after 30 mins by liquid scintillation counting spectrometry. Type of data set: cell membranes.

Structures are written as SMILES.

As to `COc1nc(C)nc(Cl)c1NC1=NCCN1` [MOXONIDINE], the Ki in data set [1] is 12 µM; in [2], 0.0002 µM.
As to `COc1ccc2cc(-c3ncc[nH]3)oc2c1.Cl`, the pKi is reported as 4.58 in [3], 6.77 in data set [8], 5.88 in [12] and 3.01 in data set [17]. Also, the Activity entry in [4], in [5], in data set [6], in [9], in data set [10] and in data set [11] was “Non-Toxic” throughout. Also, the Activity in data set [13] was 46%; in data set [14] it was “Non-Toxic”; in [16], “Non-Toxic”. The Selectivity Index in data set [7] came out at 741. Besides, in [15], the Papp amounted to 7.6 ×10⁻⁶ cm/s.
On to `Cl.Cn1ccnc1-c1cc2ccccc2o1`, for which the pKi in data set [3] was 5.35; in data set [8], 6.99; in data set [12], 5.98; in [17], 3.75. For the same compound, the Activity entry in [4], in [5], in data set [6], in [9], in data set [10] and in [11] was “Non-Toxic” each time. Also, the results for the Activity in data set [13], in data set [14] and in data set [16] were 38%, “Non-Toxic” and “Non-Toxic”, respectively. Also, the Selectivity Index in [7] amounted to 170. In addition, the Papp in data set [15] is 17.4 ×10⁻⁶ cm/s.

The record behind these values is ChEMBL document CHEMBL4825692, “Benzofuranyl-2-imidazoles as imidazoline I2 receptor ligands for Alzheimer's disease” (Eur J Med Chem, 2021).
